We go through one compound from ChEMBL document CHEMBL4376814, “Novel cyclin-dependent kinase 9 (CDK9) inhibitor with suppression of cancer stemness activity against non-small-cell lung cancer” (Eur J Med Chem, 2019).

Active and inactive are the calls of the source. No cut-off for these calls is given here.

What is called inhibition is the change of the read-out against control, counted positive when it falls. What is called IC50 is the concentration that gives 50% inhibition.

One experiment has as its system SiHa. The experiment is described as follows: Antiproliferative activity against human SiHa cells assessed as inhibition of cell viability at 10 uM after 72 hrs by CCK-8 assay relative to control. The experiment is classed as functional. The gist of the method: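 Single-concentration viability screen using CCK-8. Cells were seeded at 3000/well and treated for 72 h. A450 read after 1-4 h with reagent. Percent inhibition calculated against untreated control and blank wells as (Ac−As)/(Ac−Ab)×100%.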
A general note: Formazan colour is commonly taken as a measure of viable cells.

The next experiment relates to Jurkat. The experiment is described as follows: Antiproliferative activity against human Jurkat cells assessed as inhibition of cell viability after 72 hrs by CCK-8 assay. The class given is functional, cell-based. Summed up: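 Cells kept at 37 °C, 5% CO2 in DMEM or RPMI-1640 with 10% FBS and 1% penicillin/streptomycin, then seeded at 3000 cells/well (adherent) or 10,000 cells/well (suspension). Exposed to a range of concentrations for 72 h. CCK-8 added for 1-4 h before reading A450. […] Three independent experiments.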

A further experiment concerns NCI-H1299. The experiment is described as follows: Inhibition of colony formation in human H1299 cells after 12 days by crystal violet staining based assay. The class given is functional, cell-based. The gist of the method:
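Cells exposed to compound, then washed, trypsinized and reseeded at 300 cells per well in 6-well plates. Colonies grew 10-14 days (legend: 12 days), were fixed in methanol 30 min, stained overnight with 0.5% crystal violet and imaged.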

The test system of experiment [1] is A549. The experiment is described as follows: Induction of apoptosis in human A549 cells assessed as viable cells at 1 uM after 48 hrs by AnnexinV-FITC/PI staining-based flow cytometric analysis (reference value: 88.8%). The class given is functional. The note with it: A549, 48 h, read-out: Activity. (Flow cytometry measures light scatter and fluorescence of single cells or particles in a stream.)

The subject of experiment [2] is A549. The experiment is described as follows: Induction of apoptosis in human A549 cells assessed as activation of caspase 3 at 0.25 to 1 uM after 24 hrs by Western blot analysis. The experiment is classed as functional, cell-based. Summed up: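 A549 or H1299 cells exposed to the indicated concentrations for 24 h. Protein extracts then immunoblotted for apoptosis-pathway proteins (Bcl2, Bim, cleaved caspase 3).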
(A western blot detects proteins with antibodies after separation by electrophoresis.)

For experiment [3], the target named is Activated CDC42 kinase 1 (Homo sapiens) (UniProt Q07912). The experiment is described as follows: Inhibition of recombinant human ACK1 (1 to 389 residues) at 1 uM using EFPIYDFLPAKKK as substrate measured after 40 mins in presence of [gamma33P]ATP by scintillation counting method relative to control.
Activated CDC42 kinase 1 (Homo sapiens), sequence (Q07912 whole entry, looked up, the tested form may be a part): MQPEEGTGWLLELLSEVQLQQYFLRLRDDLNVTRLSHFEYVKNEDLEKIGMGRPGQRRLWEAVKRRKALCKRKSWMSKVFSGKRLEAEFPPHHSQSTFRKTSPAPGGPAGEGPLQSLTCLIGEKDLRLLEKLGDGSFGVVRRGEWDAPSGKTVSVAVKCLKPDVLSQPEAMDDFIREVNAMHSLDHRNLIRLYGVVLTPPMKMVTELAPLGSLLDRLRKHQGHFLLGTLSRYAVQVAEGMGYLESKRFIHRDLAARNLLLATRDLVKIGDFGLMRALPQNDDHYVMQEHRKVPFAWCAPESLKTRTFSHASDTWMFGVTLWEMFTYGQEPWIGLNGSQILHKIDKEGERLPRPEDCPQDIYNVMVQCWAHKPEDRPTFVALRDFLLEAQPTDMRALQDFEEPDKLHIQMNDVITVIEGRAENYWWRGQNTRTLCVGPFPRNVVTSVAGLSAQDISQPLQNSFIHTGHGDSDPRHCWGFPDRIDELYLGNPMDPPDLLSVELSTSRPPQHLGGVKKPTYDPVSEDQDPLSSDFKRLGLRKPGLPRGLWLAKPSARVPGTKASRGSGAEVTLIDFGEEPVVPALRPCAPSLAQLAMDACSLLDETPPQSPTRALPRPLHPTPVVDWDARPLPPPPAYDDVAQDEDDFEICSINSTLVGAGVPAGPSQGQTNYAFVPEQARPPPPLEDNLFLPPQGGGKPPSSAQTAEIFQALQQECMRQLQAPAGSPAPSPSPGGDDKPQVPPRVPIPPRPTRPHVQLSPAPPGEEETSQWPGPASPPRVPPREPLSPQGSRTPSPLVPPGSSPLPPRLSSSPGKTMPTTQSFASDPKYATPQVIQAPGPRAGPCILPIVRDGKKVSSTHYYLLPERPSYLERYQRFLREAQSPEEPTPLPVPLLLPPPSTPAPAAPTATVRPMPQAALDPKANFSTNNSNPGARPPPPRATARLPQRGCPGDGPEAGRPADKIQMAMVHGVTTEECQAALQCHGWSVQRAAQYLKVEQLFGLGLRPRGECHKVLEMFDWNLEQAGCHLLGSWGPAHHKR
The target in experiment [4] is Bone morphogenetic protein receptor type-1B (Homo sapiens) (UniProt O00238). The experiment is described as follows: Inhibition of recombinant human ALK6 (148 to end residues) at 1 uM using casein as substrate measured after 40 mins in presence of [gamma33P]ATP by scintillation counting method relative to control.
The target in experiment [5] is Mitogen-activated protein kinase kinase kinase 3 (Homo sapiens) (UniProt Q99759). Put plainly: Inhibition of full-length recombinant human MEKK3 at 1 uM using myelin basic protein as substrate measured after 120 mins in presence of [gamma33P]ATP by scintillation counting method relative to control. Summed up: (§1)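 Percent inhibition of kinase activity at a single compound concentration, measured by the outsourced Eurofins KinaseProfiler panel. Values are the mean of two independent experiments.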
Mitogen-activated protein kinase kinase kinase 3 (Homo sapiens), sequence (Q99759 whole entry): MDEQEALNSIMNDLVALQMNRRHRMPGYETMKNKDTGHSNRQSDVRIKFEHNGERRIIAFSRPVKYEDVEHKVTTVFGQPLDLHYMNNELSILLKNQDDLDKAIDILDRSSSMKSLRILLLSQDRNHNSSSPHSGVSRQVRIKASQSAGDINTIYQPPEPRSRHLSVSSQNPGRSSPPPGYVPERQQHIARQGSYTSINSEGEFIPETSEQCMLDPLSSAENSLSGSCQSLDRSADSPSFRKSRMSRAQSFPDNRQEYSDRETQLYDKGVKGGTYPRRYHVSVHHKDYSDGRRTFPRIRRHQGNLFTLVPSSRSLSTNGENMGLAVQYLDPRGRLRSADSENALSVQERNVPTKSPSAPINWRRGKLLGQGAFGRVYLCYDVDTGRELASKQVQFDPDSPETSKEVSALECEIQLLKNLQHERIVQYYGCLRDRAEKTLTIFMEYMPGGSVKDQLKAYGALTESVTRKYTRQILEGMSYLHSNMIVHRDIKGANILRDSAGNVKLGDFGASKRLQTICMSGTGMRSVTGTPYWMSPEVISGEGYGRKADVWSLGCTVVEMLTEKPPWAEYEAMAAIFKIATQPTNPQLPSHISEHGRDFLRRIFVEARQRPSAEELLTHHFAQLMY

For experiment [6], the target named is CDK2/Cyclin A2 (Homo sapiens) (UniProt P24941+P20248). The experiment is described as follows: Inhibition of recombinant full-length human CDK2/cyclinA at 1 uM using Histone H1 as substrate measured after 40 mins in presence of [gamma33P]ATP by scintillation counting method relative to control. The class given is protein-complex assay.
For experiment [7], the target named is CDK12/Cyclin K (Homo sapiens) (UniProt O75909+Q9NYV4). Put plainly: Inhibition of human full length recombinant CDK12/cyclinK at 1 uM using RSRSRSRSRSRSRSR as substrate incubated for 120 mins in presence of [gamma-33P]ATP at by radiometric assay relative to control. The experiment is classed as protein-complex assay.
Experiment [8] deals with Protein kinase C gamma type (Homo sapiens) (UniProt P05129). The experiment is described as follows: Inhibition of recombinant full-length human PKCgamma at 1 uM using histone H1 as substrate measured after 40 mins in presence of [gamma33P]ATP by scintillation counting method relative to control.
For experiment [9], the target named is Epidermal growth factor receptor (Homo sapiens) (UniProt P00533). The experiment is described as follows: Inhibition of recombinant human EGFR (696 to end residues) at 1 uM using poly (Glu,Tyr) 4:1 as substrate incubated for 40 mins in presence of [gamma-33P]ATP at Km concentration by radiometric assay relative to control.
The target of experiment [10] is Focal adhesion kinase 1 (Homo sapiens) (UniProt Q05397). The experiment is described as follows: Inhibition of recombinant human FAK (411 to 686 residues) at 1 uM using EEEEYEEEEEEYYIIEEEEEEYEEEEEEYYEEEEEEKKKK as substrate measured after 40 mins in presence of [gamma33P]ATP by scintillation counting method relative to control.
Focal adhesion kinase 1 (Homo sapiens), sequence (Q05397 2-1052 limits assumed): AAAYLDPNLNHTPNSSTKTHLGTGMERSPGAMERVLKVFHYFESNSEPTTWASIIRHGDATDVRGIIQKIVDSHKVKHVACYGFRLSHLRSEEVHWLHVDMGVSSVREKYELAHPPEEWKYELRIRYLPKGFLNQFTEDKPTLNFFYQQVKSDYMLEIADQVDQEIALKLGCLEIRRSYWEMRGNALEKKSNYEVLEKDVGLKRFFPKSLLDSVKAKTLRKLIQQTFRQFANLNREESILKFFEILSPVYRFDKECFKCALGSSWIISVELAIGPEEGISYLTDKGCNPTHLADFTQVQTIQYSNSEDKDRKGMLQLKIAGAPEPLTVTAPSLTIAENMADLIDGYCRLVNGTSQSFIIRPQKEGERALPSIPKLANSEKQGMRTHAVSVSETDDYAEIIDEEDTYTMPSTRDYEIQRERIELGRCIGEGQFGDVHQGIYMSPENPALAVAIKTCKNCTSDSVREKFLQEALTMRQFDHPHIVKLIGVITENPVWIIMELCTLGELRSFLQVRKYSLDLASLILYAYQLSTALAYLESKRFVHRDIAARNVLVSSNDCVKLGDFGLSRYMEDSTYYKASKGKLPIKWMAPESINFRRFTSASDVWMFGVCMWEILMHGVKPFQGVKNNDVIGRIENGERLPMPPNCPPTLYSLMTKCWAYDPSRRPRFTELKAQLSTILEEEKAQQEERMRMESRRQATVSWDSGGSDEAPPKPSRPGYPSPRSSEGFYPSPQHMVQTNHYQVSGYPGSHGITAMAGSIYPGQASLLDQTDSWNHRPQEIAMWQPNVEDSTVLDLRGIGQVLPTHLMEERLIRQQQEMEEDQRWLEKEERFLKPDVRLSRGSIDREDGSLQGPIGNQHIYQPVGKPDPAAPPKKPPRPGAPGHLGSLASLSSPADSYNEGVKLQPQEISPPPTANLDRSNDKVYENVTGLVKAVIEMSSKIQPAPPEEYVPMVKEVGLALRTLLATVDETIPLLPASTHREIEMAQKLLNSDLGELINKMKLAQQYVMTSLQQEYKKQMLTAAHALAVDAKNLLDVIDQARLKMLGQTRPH
The target of experiment [11] is Tyrosine-protein kinase receptor TYRO3 (Homo sapiens) (UniProt Q06418). The experiment is described as follows: Inhibition of human RSE (451 to end residues) at 1 uM using KVEKIGEGTYGVVYK as substrate measured after 40 mins in presence of [gamma33P]ATP by scintillation counting method relative to control. Summed up: as §1
Tyrosine-protein kinase receptor TYRO3 (Homo sapiens), sequence (Q06418 whole entry): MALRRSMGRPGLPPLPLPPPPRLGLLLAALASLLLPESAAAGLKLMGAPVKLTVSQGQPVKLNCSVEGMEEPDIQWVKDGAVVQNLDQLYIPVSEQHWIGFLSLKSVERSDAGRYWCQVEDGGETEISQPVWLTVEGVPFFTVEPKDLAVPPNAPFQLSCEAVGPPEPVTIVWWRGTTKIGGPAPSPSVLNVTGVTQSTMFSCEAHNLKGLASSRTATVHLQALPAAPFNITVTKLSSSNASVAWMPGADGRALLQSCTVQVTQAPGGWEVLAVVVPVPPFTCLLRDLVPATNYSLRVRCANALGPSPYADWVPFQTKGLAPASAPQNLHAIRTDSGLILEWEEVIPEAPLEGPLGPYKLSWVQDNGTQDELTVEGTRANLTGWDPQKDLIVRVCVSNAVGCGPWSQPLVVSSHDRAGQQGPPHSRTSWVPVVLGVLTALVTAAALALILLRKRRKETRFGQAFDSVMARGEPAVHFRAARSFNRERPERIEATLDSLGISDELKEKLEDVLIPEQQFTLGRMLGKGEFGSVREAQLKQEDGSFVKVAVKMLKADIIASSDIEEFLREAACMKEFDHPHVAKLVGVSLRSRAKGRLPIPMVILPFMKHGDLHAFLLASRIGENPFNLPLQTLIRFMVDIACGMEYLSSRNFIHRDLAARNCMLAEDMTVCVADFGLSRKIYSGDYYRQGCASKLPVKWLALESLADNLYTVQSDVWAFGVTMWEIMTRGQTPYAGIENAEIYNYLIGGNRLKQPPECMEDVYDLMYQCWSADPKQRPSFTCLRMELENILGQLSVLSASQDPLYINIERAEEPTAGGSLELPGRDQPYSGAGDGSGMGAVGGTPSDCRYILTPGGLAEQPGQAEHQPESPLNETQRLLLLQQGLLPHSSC
Experiment [12] concerns the target Mitogen-activated protein kinase 14 (Homo sapiens) (UniProt Q16539). The experiment is described as follows: Inhibition of recombinant full-length human SAPK2a at 1 uM using myelin basic protein as substrate measured after 40 mins in presence of [gamma33P]ATP by scintillation counting method relative to control.
Experiment [13] has as its system Serine/threonine-protein kinase Sgk2 (Homo sapiens), Q9HBY8 [S416D]. Put plainly: Inhibition of recombinant human SGK2 S416D mutant (54 to end residues) at 1 uM using GRPRTSSFAEGKK as substrate measured after 40 mins in presence of [gamma33P]ATP by scintillation counting method relative to control.
Experiment [14] addresses Tyrosine-protein kinase SYK (Homo sapiens) (UniProt P43405). Put plainly: Inhibition of recombinant full-length human Syk at 1 uM using poly(Glu, Tyr) 4:1 as substrate measured after 40 mins in presence of [gamma33P]ATP by scintillation counting method relative to control.
Experiment [15] has as its target Serine/threonine-protein kinase TBK1 (Homo sapiens) (UniProt Q9UHD2). The experiment is described as follows: Inhibition of recombinant full-length human TBK1 at 1 uM using KRRRALS(p)VASLPGL as substrate measured after 40 mins in presence of [gamma33P]ATP by scintillation counting method relative to control. The gist of the method:
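Single-point inhibition at 1 µM was measured in the Eurofins KinaseProfiler panel. Values are the mean of two independent experiments.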

The target in experiment [16] is High affinity nerve growth factor receptor (Homo sapiens) (UniProt P04629). Put plainly: Inhibition of recombinant human TRKA (440 to end residues) at 1 uM using KKKSPGEYVNIEFG as substrate measured after 40 mins in presence of [gamma33P]ATP by scintillation counting method relative to control.
For experiment [17], the system named is PI3-kinase p110-alpha/p85-alpha (Homo sapiens), P27986+P42336 [H1047R]. Put plainly: Inhibition of recombinant full-length human PI3K p110alpha/p85alpha H1047R mutant at 1 uM using phosphatidylinositol-4, 5-bisphosphate as substrate measured after 40 mins by fluorescence assay relative to control.
The subject of experiment [18] is PI3-kinase p110-alpha/p85-alpha (Homo sapiens), P27986+P42336 [E545K]. Put plainly: Inhibition of recombinant full-length human PI3K p110alpha/p85alpha E545K mutant at 1 uM using phosphatidylinositol-4, 5-bisphosphate as substrate measured after 40 mins by HTRF assay relative to control. The class given is protein-complex assay.

Serine/threonine-protein kinase Sgk2 (Homo sapiens), Q9HBY8 [S416D], sequence (Q9HBY8 1-367 with tags or gaps S416D): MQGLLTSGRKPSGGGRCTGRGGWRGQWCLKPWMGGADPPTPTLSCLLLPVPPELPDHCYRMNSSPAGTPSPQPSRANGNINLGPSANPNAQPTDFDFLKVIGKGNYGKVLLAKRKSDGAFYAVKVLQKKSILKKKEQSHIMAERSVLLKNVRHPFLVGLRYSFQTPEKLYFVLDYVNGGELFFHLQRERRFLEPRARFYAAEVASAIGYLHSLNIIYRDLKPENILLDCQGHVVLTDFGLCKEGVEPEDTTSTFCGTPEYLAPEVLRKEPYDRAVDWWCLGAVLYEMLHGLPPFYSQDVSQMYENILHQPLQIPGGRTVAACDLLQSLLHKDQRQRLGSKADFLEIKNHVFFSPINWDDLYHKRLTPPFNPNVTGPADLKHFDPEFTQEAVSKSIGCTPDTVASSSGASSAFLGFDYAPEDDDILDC

As to `CN(C)C(=O)c1cc2cnc(Nc3ccc(NC(=O)CCCCCCCN=C=S)cc3)nc2n1C1CCCC1`, in the experiment with SiHa, the inhibition at 10 µM is 97%. The IC50 in the experiment with Jurkat worked out at 3.43 µM. For the same compound, the inhibition result was “Dose-dependent effect” in the experiment on NCI-H1299; 82% in experiment [3]; -1% in experiment [4]; 66% in [5]; 58% in [6]; 45% in experiment [7]. Also, the inhibition in experiment [8] came to 86%; in [9], 21%; in [10], 22%; in experiment [11], 26%; in experiment [12], 20%; in experiment [13], 14%. Further, the inhibition in experiment [14] came out at 22%; in experiment [15], 12%; in experiment [16] it was 77%; in experiment [17] it was 2%; in experiment [18] it was 4%. Besides, the viability at 1 µM in the experiment on A549 [1] was 74.8%. In the experiment on A549 [2], the result was Active.
